The inhibition is the relative decrease from the control value, in per cent. Broadly, the EC50 is the concentration at which the effect is half-maximal.

This is an account of results in ChEMBL document CHEMBL1158389, “Highly twisted adamantyl arotinoids: synthesis, antiproliferative effects and RXR transactivation profiles” (Eur J Med Chem, 2009).

The test system of one assay is MDA-MB-468. The experiment in a line: Antiproliferative activity against human MDA-MB-468 cells at 4 uM after 48 hrs by MTT assay. The class given is functional. The note with it: MDA-MB-468, 48 h. The gist of the method: (§1)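 Epithelial cancer lines came from ATCC and were seeded the day before in complete medium: PC-3, SkOV3 and A549 at 3,000/well; MiaPaCa-2 and BxPC-3 at 4,000; T-47D and MDA-MB-468 at 5,000. Medium was switched to 0.5% FBS just before exposure to 4 μM. Read-out was MTT (4 h, 37 °C), SDS/HCl solubilisation, A595 minus cell-free blank. Growth inhibition was taken versus DMSO (≤0.1% v/v) controls, ≥2 experiments in triplicate.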

For assay [1], the target named is T1, Retinoic acid receptor alpha (Homo sapiens) (UniProt P10276).
T1 sequence (whole entry): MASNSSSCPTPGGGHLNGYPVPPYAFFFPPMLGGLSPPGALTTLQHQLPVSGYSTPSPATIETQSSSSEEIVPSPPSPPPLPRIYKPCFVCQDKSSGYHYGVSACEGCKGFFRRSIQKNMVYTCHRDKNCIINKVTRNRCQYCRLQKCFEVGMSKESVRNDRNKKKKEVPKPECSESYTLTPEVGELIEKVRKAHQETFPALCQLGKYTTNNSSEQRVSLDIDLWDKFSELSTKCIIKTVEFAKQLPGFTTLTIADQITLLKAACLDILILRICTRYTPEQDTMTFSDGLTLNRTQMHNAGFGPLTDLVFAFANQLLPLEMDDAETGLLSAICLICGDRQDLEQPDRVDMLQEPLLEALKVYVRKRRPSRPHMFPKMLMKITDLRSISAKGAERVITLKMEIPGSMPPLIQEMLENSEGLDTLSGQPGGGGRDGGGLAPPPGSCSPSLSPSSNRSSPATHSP
The experiment in a line: Inhibition of transactivation activity of Gal4-LBD fused human RARalpha (156 to 454) transfected in atRA-stimulated african green monkey CV1 cells at 0.2 uM after 6 hrs by Dual-light chemiluminescent assay. Format: cell-based. As to conditions: CV-1, 0.2 uM. The gist of the method:
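Gal4 DBD (1–147) was fused to hRARα (156–462) or hRARβ (169–448) LBD. CV-1 cells (20,000/well) were co-transfected with 10 ng Gal4-LBD, 100 ng UAS-luciferase and 25 ng β-gal vector. After 16 h the medium was replaced with medium containing 5% charcoal-treated FBS. Cells got atRA plus test compound at 10-, 40- or 200-fold excess (0.2, 0.8, 4 μM) for 6 h. Luciferase and β-galactosidase were read by chemiluminescence.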

Assay [2] addresses T2, Retinoic acid receptor gamma (Homo sapiens) (UniProt P13631).
T2 sequence (whole entry): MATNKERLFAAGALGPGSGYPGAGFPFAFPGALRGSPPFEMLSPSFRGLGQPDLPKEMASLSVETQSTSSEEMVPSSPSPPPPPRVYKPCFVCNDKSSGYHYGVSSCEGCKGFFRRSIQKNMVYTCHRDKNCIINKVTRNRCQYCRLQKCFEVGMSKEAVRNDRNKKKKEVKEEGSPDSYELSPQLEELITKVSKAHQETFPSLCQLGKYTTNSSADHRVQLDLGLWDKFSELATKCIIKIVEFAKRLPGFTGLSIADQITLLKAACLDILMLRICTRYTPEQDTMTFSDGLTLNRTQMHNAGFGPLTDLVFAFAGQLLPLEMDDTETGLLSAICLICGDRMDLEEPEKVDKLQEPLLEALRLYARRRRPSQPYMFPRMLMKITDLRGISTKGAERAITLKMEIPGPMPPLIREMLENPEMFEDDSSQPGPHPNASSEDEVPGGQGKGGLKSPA
Description: Inhibition of transactivation activity of Gal4-LBD fused human RARgamma (178 to 454) transfected in atRA-stimulated african green monkey CV1 cells at 4 uM after 20 hrs by Dual-light chemiluminescent assay. As to conditions: CV-1.

For the next assay, the system named is SK-OV-3. Description: Antiproliferative activity against human SKOV3 cells at 4 uM after 48 hrs by MTT assay. Format: functional. The note with it: SK-OV-3, 48 h. The gist of the method: as §1
In general terms: Formazan colour is commonly taken as a measure of viable cells.

Assay [3] deals with T3, Retinoic acid receptor beta (Homo sapiens) (UniProt P10826).
T3 sequence (whole entry): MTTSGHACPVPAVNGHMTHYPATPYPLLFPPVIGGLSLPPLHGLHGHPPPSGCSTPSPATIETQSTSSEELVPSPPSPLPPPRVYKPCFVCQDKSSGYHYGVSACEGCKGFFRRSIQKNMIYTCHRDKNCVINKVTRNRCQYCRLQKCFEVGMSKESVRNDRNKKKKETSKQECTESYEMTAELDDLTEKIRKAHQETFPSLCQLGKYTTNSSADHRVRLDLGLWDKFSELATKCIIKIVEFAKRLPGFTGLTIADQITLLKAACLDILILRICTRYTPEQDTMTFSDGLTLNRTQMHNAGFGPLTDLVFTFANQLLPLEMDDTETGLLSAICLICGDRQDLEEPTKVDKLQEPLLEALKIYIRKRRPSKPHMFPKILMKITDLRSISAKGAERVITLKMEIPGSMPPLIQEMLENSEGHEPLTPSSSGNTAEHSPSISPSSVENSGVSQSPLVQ
The experiment in a line: Transactivation of Gal4-LBD fused human RARbeta (169 to 448) transfected in african green monkey CV1 cells assessed as luciferase activity at 2 uM after 6 hrs by Dual-light chemiluminescent assay. Format: cell-based. The note with it: CV-1. The gist of the method:
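Transfected CV-1 cells carried Gal4-LBD constructs: hRARα 156–462, hRARβ 169–448, hRARγ 178–454 or mRXRα 218–467. Transfection used 10 ng Gal4-LBD, 100 ng UAS-luciferase and 25 ng β-gal vector. After 16 h the medium was changed to 5% charcoal-treated FBS. Cells were stimulated with 2 μM analog for 6 h (RARα, RARβ, RXRα) or 20 h (RARγ). Reference agonists were 1 μM atRA (RARα) and 1 μM 9cRA (RXRα). Luciferase and β-galactosidase were read by chemiluminescence.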

Assay [4] concerns the target T4, Retinoic acid receptor RXR-alpha (Mus musculus, UniProt P28700).
T4 sequence (P28700 whole entry): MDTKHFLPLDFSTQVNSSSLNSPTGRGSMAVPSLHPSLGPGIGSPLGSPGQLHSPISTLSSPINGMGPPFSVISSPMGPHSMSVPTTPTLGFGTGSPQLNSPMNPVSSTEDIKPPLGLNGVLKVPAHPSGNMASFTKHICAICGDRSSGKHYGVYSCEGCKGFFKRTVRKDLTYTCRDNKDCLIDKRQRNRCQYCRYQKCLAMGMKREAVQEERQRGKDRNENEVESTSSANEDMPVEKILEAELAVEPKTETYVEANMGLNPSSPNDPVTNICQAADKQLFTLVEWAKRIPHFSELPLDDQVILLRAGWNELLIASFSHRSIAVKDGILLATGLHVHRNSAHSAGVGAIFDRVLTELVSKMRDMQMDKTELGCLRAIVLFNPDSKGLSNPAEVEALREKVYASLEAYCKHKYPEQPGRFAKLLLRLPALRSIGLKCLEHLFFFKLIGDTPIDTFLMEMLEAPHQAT
The experiment in a line: Transactivation of Gal4-LBD fused mouse RXRalpha (218 to 467) transfected in african green monkey CV1 cells assessed as luciferase activity at after 6 hrs by Dual-light chemiluminescent assay. Format: cell-based, CV-1.

Active and inactive are the calls of the source. The rule behind the calls is not given here.

Regarding `COCCOCOc1cc(C)c(-c2ccc3cc(C(=O)O)ccc3c2Cl)cc1C12CC3CC(CC(C3)C1)C2`, the values for the inhibition at 4 µM in the assay with MDA-MB-468 and with SK-OV-3 were 49.9% and 71.2%, respectively. The inhibition result in assay [1] is “inactive”. For the same compound, the outcome in assay [2] and in assay [3] was inactive. Besides, the EC50 in assay [4] amounted to 0.667 µM.

On to `COCCOCOc1cc(C)c(-c2ccc(CC(=O)O)cc2Cl)cc1C12CC3CC(CC(C3)C1)C2`, for which the inhibition at 4 µM in the assay with MDA-MB-468 came out at 25.3%; in the assay on SK-OV-3 it was 19.1%. Besides, the inhibition result in assay [1] is “inactive”. Further, the result in assay [2] and in assay [3] was inactive. Moreover, the concentration for a half-maximal effect (EC50) in assay [4] was 1.14 µM.
